The results in this text go back to PMC5968455 (Cancer cell, 2016).

The subject of assay [1] is patient-derived GBM neural stem cells (GNS). As to the kind of experiment: Proliferation assay, dose-response series. Format: cell-based, human. Particulars: for selectivity toward GNS and NS compared with fibroblasts: IC50 of BJ/IC50 of any NS or GNS with the lowest IC50, dose series 0.39–50 µM; for IC50: read-out: potency (IC50) toward GNS, panel of six GNS lines.
For another assay, the target named is T1, DRD4 receptor (Homo sapiens, UniProt P21917).
T1 sequence (P21917 1-419): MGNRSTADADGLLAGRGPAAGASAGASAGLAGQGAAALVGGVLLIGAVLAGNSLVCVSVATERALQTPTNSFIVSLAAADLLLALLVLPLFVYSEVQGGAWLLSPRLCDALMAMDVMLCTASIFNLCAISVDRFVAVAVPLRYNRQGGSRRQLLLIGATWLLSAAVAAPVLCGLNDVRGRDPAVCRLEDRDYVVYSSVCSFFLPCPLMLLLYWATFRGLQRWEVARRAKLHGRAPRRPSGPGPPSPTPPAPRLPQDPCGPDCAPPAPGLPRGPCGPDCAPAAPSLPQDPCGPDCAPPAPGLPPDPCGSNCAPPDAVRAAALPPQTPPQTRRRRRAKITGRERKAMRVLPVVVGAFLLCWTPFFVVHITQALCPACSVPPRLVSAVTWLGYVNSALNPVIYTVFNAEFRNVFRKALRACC
As to the kind of experiment: Block of forskolin-induced cAMP response by DRD4 agonist. The format is cell-based. Particulars: G362 cells, pretreatment 30 µM, then forskolin 30 µM.

The subject of another assay is adenylate cyclase. As to the kind of experiment: Forskolin-induced cAMP response in GNS. Format: cell-based, human. The following applies: G362 cells, forskolin 30 µM. In a few lines: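 G362 GNS cells were stimulated with forskolin (30 µM) to activate adenylate cyclase. Forskolin was given alone or after pretreatment with a DRD4-selective agonist (30 µM). cAMP level was expressed as fold change versus control; n = 3, mean ± SEM.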

The test system of assay [2] is normal human NS lines (hf5205 and hf6539). The assay can be described thus: Neuronal differentiation of normal NS. Format: cell-based. Particulars: with sequential withdrawal of EGF and FGF; VGlut1 expression.
A further assay concerns GNS (G411 and G362). As to the kind of experiment: Flow cytometric cell-cycle analysis of DNA content. The format is cell-based, human. In a few lines: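 GNS lines G411 and G362 were grown as adherent monolayers in serum-free medium. They were exposed to test compounds (DRD4 antagonists) at 10 µM or 25 µM, alongside DMSO control, for 48 hr. DNA-content cell-cycle distribution was then analysed.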

Assay [3] relates to subcutaneous implanted tumor (G362). As to the kind of experiment: Subcutaneous GNS xenograft in NSG mice. Format: in vivo, mouse. The following applies: 20 mg/kg intraperitoneally; for reduction of average tumor weight at the endpoint: 5 days on, 2 days off, vs vehicle.
The next assay relates to GNS (G362 and G411). The assay can be described thus: LC3B+ puncta immunofluorescence. The format is cell-based, human. Particulars: 48 hr; L-741,742 10 µM, PNU 96415E 25 µM. In a few lines: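 Adherent, serum-free GNS cultures (G362, G411) were exposed for 48 hr to test compounds (DRD4 antagonists) at 10 µM or 25 µM, or DMSO. LC3B was immunostained, and cells with large LC3B+ puncta were counted (>200 cells per group). Results are the fraction of cells; n = 3, mean ± SEM, unpaired one-tailed t test.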

In another assay the test system is G481. The assay can be described thus: Combination index with TMZ. Format: cell-based, human. The following applies: in combination with TMZ. In a few lines: (§1)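 Patient-derived glioblastoma stem cell (GNS) cultures were exposed to temozolomide combined with a test compound (DRD4 antagonist). The combination index (CI) was calculated and plotted against fraction affected (Fa) to judge the interaction.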

Assay [4] concerns G362 cells injected intracranially. The assay can be described thus: Intracranial G362 xenograft survival in NSG mice. Format: in vivo, mouse.
A further assay relates to G362. As to the kind of experiment: Combination index with TMZ. Format: cell-based, human. Particulars: in combination with TMZ. In a few lines: as §1
In assay [5] the test system is non-NS control cells (BJ, Daoy, U-2 OS, C8-D1A). As to the kind of experiment: Proliferation assay in non-NS control cell lines. The format is cell-based. The following applies: highest concentration tested 50 µM.
The next assay concerns GNS, NS and BJ lines. The assay can be described thus: Primary screen of neuroactive compounds, growth inhibition. The format is cell-based, human. Particulars: 5 µM, 5 days; hit = greater than 20% growth inhibition vs DMSO. In outline:
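A 680-compound neuroactive library was screened at 5 µM for 5 days against three human GNS lines, two neural stem cell (NS) lines and BJ fibroblasts. GNS and NS lines were grown as adherent serum-free monolayers. Growth inhibition was calculated relative to DMSO control; a primary hit caused >20% inhibition.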

Consider `CCC(Oc1ccc(Cl)cc1)C(=O)OC1CC2CCC(C1)N2C` (racemic) [(±)-tropanyl-2-(4-chlorophenoxy)butanoate], for which the “selectivity toward GNS and NS compared with fibroblasts” value (from here on “selectivity toward GNS and NS”) in assay [1] is “more than 8 fold”.

As for `Cc1cccc(NC(=O)CN2CCC(c3ccccn3)CC2)c1` [A412997], the “block of forskolin-induced cAMP response” value at DRD4 receptor worked out at 31.3%.

With `C=C[C@@]1(C)CC(=O)[C@]2(O)[C@@]3(C)[C@@H](O)CCC(C)(C)[C@@H]3[C@H](O)[C@H](OC(C)=O)[C@@]2(C)O1` [Forskolin, forskolin], the “increase in cAMP concentration” value in the assay with adenylate cyclase was found to be 2.1 fold.

For `Cc1c(C2CCN(CCc3ccccc3)CC2)noc1-c1ccc(Cl)cc1` [L-741,742], the “neuronal differentiation of NS” value in assay [2] is listed as “dramatically enhanced neuronal differentiation”. Moreover, in the assay with GNS (G411 and G362), the cell-cycle effect entry was “G0/G1 arrest”. Moreover, in [3], the “tumor volume growth vs vehicle control” value was “much slower growth” and the “reduction of average tumor weight at the endpoint” value was 40.9%. Also, in the assay on GNS (G362 and G411), the “cells showing large LC3B+ puncta” value was “more than 50%”. In addition, the “lowest combination index (CI) value” in the assay with G481 was 0.28. Also, the survival over control entry in assay [4] (25 mg/kg alone, treatment from 1 week after engraftment) is “modest but significant benefit in survival”. Also, the “survival compared with TMZ alone” value in [4] (25 mg/kg combined with TMZ (25 or 12.5 mg/kg gavage)) is reported as “significantly improved survival”. For the same compound, the “lowest combination index (CI) value” in the assay on G362 was 0.29. Also, in [1], the “selectivity against GNS compared with NS” value was determined as 8 fold; the “selectivity toward GNS and NS” value is given as “more than 8 fold”; the concentration for half-maximal inhibition (IC50) lay within 1.5 to 6.2 µM.

As for `Clc1ccc(N2CCN(Cc3c[nH]c4ncccc34)CC2)cc1` [L-745,870], in [1], the IC50 was 3.1 to 6.2 µM.

Take `Nc1ccc(CCN2CCN(c3cccc(C(F)(F)F)c3)CC2)cc1` [LY-165,163]: the “selectivity toward GNS and NS” value in [1] is recorded as “more than 8 fold”.

Turning to `CN1[C@@H]2CC[C@H]1C[C@@H](OC(=O)c1cc(Cl)cc(Cl)c1)C2` [MDL-72222], in [1], the “selectivity toward GNS and NS” value is “more than 8 fold”.

As to `CCN(CC)CCOc1ccc(Cc2ccccc2)cc1` [N,N-diethyl-2-(4-(phenylmethyl)phenoxy) ethanamine], the “selectivity toward GNS and NS” value in assay [1] is reported as “more than 8 fold”.

`O=C(NOC[C@H](O)CO)c1ccc(F)c(F)c1Nc1ccc(I)cc1F` [PD 0325901]: the cell-cycle effect result with GNS (G411 and G362) was “G0/G1 arrest”.

For the compound `Cl.Cl.Fc1ccc(N2CCN(CCC3OCCc4ccccc43)CC2)cc1` (stereo not shown) [PNU 96415E], the cell-cycle effect result in the assay with GNS (G411 and G362) is listed as “G0/G1 arrest”. Besides, in [3], the “tumor volume growth vs vehicle control” value is on record as “much slower growth” and the “reduction of average tumor weight at the endpoint” value amounted to 44.3%. Further, the “cells showing large LC3B+ puncta” value with GNS (G362 and G411) was “more than 50%”. In addition, the “lowest combination index (CI) value” with G481 was 0.32. The “lowest combination index (CI) value” in the assay on G362 is on record as 0.56. In [5], the “sensitivity of non-NS control cells” value is given as “not sensitive even at the highest concentration tested”. Further, in [1], the “selectivity against GNS compared with NS” value is listed as 8 fold; the “selectivity toward GNS and NS” value is on record as “more than 8 fold”; the IC50 turned out to be 6.25 µM.

As for `CCN(CC)CCCC(C)Nc1ccnc2cc(Cl)ccc12` (stereo not shown) [chloroquine], the cell-cycle effect entry in the assay on GNS (G411 and G362) is “G0/G1 arrest”.

For `CC(C(O)c1ccc(O)cc1)N1CCC(Cc2ccccc2)CC1.CC(C(O)c1ccc(O)cc1)N1CCC(Cc2ccccc2)CC1.O=C(O)C(O)C(O)C(=O)O` (stereo not shown) [ifenprodil tartrate], in assay [1], the “selectivity against GNS compared with NS” value was determined as 8 fold; the “selectivity toward GNS and NS” value is given as “more than 8 fold”.

`CSc1ccc2c(c1)N(CCC1CCCCN1C)c1ccccc1S2` (stereo not shown) [thioridazine]: the primary screen result in the assay with GNS, NS and BJ lines is on record as “hits”.

For `CN1CCN(CCCN2c3ccccc3Sc3ccc(C(F)(F)F)cc32)CC1` [trifluoperazine], the primary screen result in the assay on GNS, NS and BJ lines was “hits”.

`Cc1cc(C)cc(C(=O)OC2CC3CCC(C2)N3C)c1` (stereo not shown) [tropanyl 3,5-dimethylbenzoate]: the “selectivity toward GNS and NS” value in assay [1] is listed as “more than 8 fold”.

With PD 168568, the IC50 in [1] lay within 25 to 50 µM.
